From ChEMBL document CHEMBL1136943, “Nocathiacin analogs: Synthesis and antibacterial activity of novel water-soluble amides” (Bioorg Med Chem Lett, 2009)
pIC50: −log10 of the molar value. Converted amounts (≈) assume the structure as drawn. One block for each compound: values may come before it.

Experiments:
[1] = Plasma clearance in monkey at 1 mg/kg, iv; assay type: ADME, organism-based, Macaca mulatta; parameters: dose 1 mg/kg, route intravenous; details: rhesus monkey
Summary of the method: (§1)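 Single iv dose of 1 mg/kg in EtOH/PEG400/H2O (10:15:75). Clearance was measured in plasma, with steady-state volume of distribution and terminal half-life derived.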

[2] = Volume of distribution in steady state in mouse at 1 mg/kg, iv; assay type: ADME, organism-based; parameters: dose 1 mg/kg, route intravenous; details: in vivo, read-out: Vdss; summary of the method: as §1
Cytochrome P450 1A2 = biological target: T1, Cytochrome P450 1A2 (Homo sapiens, UniProt P05177); experiment: Inhibition of CYP1A2; assay type: ADME
T1 sequence (P05177 whole entry): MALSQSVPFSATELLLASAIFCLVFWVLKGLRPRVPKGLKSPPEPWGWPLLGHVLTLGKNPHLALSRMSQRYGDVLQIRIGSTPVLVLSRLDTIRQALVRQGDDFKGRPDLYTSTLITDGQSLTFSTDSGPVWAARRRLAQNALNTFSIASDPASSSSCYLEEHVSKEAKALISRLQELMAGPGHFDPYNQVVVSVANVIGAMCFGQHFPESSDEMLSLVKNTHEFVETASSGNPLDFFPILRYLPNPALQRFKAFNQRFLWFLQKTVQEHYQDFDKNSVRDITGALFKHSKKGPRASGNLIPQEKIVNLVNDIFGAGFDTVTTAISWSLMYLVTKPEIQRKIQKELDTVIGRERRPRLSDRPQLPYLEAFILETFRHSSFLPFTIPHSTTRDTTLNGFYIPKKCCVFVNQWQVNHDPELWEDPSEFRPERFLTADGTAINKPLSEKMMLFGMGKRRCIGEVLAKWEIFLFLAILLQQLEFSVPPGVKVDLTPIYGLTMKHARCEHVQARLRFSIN

[3] = Volume of distribution in steady state in monkey at 1 mg/kg, iv; assay type: ADME, organism-based, Macaca mulatta; parameters: dose 1 mg/kg, route intravenous; details: rhesus monkey, in vivo, read-out: Vdss; summary of the method: as §1
[4] = Volume of distribution in steady state in rat at 1 mg/kg, iv; assay type: ADME, organism-based; parameters: dose 1 mg/kg, route intravenous; details: in vivo, read-out: Vdss; summary of the method: as §1
[5] = Terminal half life in mouse at 1 mg/kg, iv; assay type: ADME, organism-based; parameters: dose 1 mg/kg, route intravenous; details: in vivo, read-out: beta t1/2 (converted); summary of the method: as §1
Cytochrome P450 2D6 = Cytochrome P450 2D6 (Homo sapiens, UniProt P10635); experiment: Inhibition of CYP2D6; assay type: ADME
Staphylococcus aureus [6] = experiment: Antibacterial activity against Staphylococcus aureus MB2865 in liquid culture by turbidity method; assay type: functional
Summary of the method: (§2)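 MIC is the lowest concentration giving 100% inhibition of bacterial growth in liquid culture, read by turbidity.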

[7] = Volume of distribution in steady state in dog at 1 mg/kg, iv; assay type: ADME, organism-based, Canis lupus familiaris; parameters: dose 1 mg/kg, route intravenous; details: in vivo, read-out: Vdss; summary of the method: as §1
[8] = biological target: T2, Nuclear receptor subfamily 1 group I member 2 (Homo sapiens, UniProt O75469); experiment: Activity at human PXR
T2 sequence (O75469 whole entry): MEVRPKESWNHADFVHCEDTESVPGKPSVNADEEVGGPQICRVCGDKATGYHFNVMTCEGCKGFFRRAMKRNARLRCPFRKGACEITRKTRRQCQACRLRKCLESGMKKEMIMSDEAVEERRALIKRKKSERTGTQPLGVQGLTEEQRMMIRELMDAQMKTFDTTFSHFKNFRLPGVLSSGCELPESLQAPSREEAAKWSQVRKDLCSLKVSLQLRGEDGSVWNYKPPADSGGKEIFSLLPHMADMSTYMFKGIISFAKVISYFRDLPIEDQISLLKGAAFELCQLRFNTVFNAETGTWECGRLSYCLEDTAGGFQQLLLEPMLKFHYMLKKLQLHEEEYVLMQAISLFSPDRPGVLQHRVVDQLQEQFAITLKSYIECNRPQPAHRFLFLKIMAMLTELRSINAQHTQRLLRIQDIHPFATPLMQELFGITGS

[9] = Plasma clearance in dog at 1 mg/kg, iv; assay type: ADME, organism-based, Canis lupus familiaris; parameters: dose 1 mg/kg, route intravenous; summary of the method: as §1
Enterococcus = experiment: Antibacterial activity against vancomycin-resistant Enterococcus; assay type: functional
Summary of the method: (§3)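 MIC taken as the lowest concentration giving 100% inhibition of bacterial growth in liquid culture, judged by turbidity.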

Staphylococcus aureus [10] = experiment: Antibacterial activity against methicillin-resistant Staphylococcus aureus COL infected mouse thigh model assessed as reduction of bacterial load at 1 mg/kg, iv, bid after 24 hrs; assay type: functional
Summary of the method: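 Mouse MRSA COL thigh infection, 4 mice per group. Test article given intravenously, 0.2 ml, twice daily. Thighs harvested aseptically 24 h after challenge. Bacterial load compared with untreated controls as log reduction over 24 h.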

[11] = Plasma clearance in rat at 1 mg/kg, iv; assay type: ADME, organism-based; parameters: dose 1 mg/kg, route intravenous; summary of the method: as §1
[12] = Terminal half life in rat at 1 mg/kg, iv; assay type: ADME, organism-based; parameters: dose 1 mg/kg, route intravenous; details: in vivo, read-out: beta t1/2 (converted); summary of the method: as §1
Staphylococcus aureus [13] = experiment: Antibacterial activity against Staphylococcus aureus infected iv bid dosed mouse model assessed as reduction of colony forming unit in kidney; assay type: functional
Summary of the method: (§4)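 Systemic S. aureus infection mouse model (SATOA). Compounds were given iv; […]. Kidney bacterial burden (cfu) was compared with untreated control. ED99 is the dose giving a reduction of at least 2 log10 cfu in kidney burden.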

Cytochrome P450 2C8 = biological target: T3, Cytochrome P450 2C8 (Homo sapiens, UniProt P10632); experiment: Inhibition of CYP2C8; assay type: ADME
T3 sequence (P10632 whole entry): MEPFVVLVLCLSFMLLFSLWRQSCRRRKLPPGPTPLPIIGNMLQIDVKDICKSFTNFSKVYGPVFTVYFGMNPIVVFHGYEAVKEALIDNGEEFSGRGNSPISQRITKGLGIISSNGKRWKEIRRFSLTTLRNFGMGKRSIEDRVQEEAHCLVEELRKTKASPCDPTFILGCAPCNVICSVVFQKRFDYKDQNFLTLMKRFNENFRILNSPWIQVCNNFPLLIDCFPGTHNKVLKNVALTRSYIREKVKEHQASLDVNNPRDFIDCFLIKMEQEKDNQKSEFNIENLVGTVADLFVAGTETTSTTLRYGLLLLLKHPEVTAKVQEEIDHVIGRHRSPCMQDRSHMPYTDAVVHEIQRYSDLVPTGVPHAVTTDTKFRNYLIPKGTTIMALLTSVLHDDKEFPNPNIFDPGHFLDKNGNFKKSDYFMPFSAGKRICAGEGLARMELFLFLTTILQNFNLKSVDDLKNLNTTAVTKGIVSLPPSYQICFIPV

Cytochrome P450 2C9 = Cytochrome P450 2C9 (Homo sapiens, UniProt P11712); experiment: Inhibition of CYP2C9; assay type: ADME
[14] = biological target: T4, Type-2 angiotensin II receptor (Homo sapiens, UniProt P50052); experiment: Inhibition of AT2 receptor
T4 sequence (P50052 whole entry): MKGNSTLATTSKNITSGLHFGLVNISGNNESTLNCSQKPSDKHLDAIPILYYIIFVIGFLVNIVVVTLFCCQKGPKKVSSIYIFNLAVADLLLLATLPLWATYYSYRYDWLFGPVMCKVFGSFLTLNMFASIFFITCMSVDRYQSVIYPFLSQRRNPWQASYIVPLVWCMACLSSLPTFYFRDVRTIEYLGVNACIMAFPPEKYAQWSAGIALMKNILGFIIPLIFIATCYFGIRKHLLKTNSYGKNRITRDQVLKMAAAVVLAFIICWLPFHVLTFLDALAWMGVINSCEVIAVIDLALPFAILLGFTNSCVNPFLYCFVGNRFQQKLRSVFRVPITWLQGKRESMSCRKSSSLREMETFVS
Summary of the method: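 AT2 IC50 derived from four dose levels per compound, following a published protocol.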

Cytochrome P450 3A4 = Cytochrome P450 3A4 (Homo sapiens, UniProt P08684); experiment: Inhibition of CYP3A4; assay type: ADME
[15] = Terminal half life in monkey at 1 mg/kg, iv; assay type: ADME, organism-based, Macaca mulatta; parameters: dose 1 mg/kg, route intravenous; details: rhesus monkey, in vivo, read-out: beta t1/2 (converted); summary of the method: as §1
Staphylococcus aureus [16] = experiment: Antibacterial activity against methicillin-resistant Staphylococcus aureus; assay type: functional; summary of the method: as §3
[17] = Terminal half life in dog at 1 mg/kg, iv; assay type: ADME, organism-based, Canis lupus familiaris; parameters: dose 1 mg/kg, route intravenous; details: in vivo, read-out: beta t1/2 (converted); summary of the method: as §1
Cytochrome P450 2C19 = Cytochrome P450 2C19 (Homo sapiens, UniProt P33261); experiment: Inhibition of CYP2C19; assay type: ADME
Enterococcus faecalis [18] = experiment: Antibacterial activity against Enterococcus faecalis C21560 in liquid culture by turbidity method; assay type: functional; summary of the method: as §2
Streptococcus pneumoniae = experiment: Antibacterial activity against Streptococcus pneumoniae CL2883 in liquid culture by turbidity method; assay type: functional; summary of the method: as §2
Staphylococcus aureus [19] = experiment: Antibacterial activity against Staphylococcus aureus infected in mouse model assessed as reduction of >= 2 log 10 cfu kidney burden; assay type: functional; summary of the method: as §4
Enterococcus faecalis [20] = experiment: Antibacterial activity against Enterococcus faecalis; assay type: functional; summary of the method: as §2

Cytochrome P450 3A4, sequence (P08684 whole entry): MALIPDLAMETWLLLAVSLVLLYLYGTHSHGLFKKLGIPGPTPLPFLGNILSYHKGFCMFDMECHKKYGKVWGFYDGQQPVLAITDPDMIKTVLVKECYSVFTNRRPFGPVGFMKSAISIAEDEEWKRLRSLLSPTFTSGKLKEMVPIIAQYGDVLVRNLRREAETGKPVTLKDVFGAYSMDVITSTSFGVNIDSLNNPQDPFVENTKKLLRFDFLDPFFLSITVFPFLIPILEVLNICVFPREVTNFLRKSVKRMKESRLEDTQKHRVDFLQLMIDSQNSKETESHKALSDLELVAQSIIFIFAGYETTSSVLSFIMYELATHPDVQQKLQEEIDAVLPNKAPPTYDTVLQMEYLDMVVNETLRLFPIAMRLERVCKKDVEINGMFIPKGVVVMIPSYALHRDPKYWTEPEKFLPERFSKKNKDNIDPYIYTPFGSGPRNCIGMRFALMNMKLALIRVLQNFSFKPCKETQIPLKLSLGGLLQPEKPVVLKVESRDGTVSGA
Cytochrome P450 2C19, sequence (P33261 whole entry): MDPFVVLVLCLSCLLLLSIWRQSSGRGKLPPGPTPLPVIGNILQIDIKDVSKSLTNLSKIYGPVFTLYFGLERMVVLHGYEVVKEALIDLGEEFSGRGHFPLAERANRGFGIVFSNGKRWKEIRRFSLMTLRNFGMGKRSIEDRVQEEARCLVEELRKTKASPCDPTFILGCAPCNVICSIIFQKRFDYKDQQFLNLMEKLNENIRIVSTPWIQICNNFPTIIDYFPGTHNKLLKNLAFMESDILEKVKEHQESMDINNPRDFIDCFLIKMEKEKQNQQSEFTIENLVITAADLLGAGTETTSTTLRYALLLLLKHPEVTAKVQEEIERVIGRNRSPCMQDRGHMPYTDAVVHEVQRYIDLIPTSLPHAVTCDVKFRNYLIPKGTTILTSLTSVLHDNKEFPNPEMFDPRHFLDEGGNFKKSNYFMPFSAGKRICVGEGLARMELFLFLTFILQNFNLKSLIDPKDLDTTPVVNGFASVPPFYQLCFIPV
Cytochrome P450 2D6, sequence (P10635 whole entry): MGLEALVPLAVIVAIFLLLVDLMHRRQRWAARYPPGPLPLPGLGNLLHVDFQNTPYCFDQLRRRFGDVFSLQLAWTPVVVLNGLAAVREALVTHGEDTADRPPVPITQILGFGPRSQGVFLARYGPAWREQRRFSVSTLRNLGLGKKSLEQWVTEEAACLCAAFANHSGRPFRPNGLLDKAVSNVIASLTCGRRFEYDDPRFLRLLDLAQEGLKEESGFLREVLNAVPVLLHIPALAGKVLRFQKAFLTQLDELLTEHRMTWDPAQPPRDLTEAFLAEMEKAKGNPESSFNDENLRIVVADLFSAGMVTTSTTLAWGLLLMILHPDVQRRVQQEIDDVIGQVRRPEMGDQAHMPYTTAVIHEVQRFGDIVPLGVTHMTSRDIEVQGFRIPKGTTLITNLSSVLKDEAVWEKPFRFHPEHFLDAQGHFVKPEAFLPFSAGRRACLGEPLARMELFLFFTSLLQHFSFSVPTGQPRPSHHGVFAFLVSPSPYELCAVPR
Cytochrome P450 2C9, sequence (P11712 whole entry): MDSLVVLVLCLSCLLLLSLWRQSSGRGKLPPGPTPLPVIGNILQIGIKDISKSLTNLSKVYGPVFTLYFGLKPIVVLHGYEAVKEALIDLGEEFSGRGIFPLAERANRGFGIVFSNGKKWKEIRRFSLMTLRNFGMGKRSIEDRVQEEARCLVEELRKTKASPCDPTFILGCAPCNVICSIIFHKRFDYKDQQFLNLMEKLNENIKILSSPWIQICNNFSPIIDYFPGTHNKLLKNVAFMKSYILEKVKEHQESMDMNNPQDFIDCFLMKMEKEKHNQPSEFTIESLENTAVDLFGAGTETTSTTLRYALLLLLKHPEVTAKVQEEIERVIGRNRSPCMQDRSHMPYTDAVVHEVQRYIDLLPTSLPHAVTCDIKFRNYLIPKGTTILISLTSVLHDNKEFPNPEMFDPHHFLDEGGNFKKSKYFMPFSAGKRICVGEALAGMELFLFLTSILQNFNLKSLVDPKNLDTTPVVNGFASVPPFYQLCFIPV

SMILES: CO/C(C)=C1/NC(=O)[C@H]([C@@H](C)O)NC(=O)c2csc(n2)-c2cc(OC)c(-c3nc(C(=O)NCCCN4CCOCC4)cs3)nc2-c2csc(n2)[C@@H]2COC(=O)c3c4c5c(cccc5n3O)COC(=O)[C@@H](O[C@H]3C[C@](C)(O)[C@H](N(C)C)[C@H](C)O3)[C@@H](OC4)[C@H](NC(=O)c3csc1n3)c1nc(cs1)C(=O)N2
clearance [1]: 15 mL/min/kg
Vd [2]: 18.7 L/kg
pIC50 (Cytochrome P450 1A2): ≤ 4.00
Vd [3]: 1.2 L/kg
Vd [4]: 15.5 L/kg
half-life [5]: 5 h
pIC50 (Cytochrome P450 2D6): ≤ 4.00
MIC (Staphylococcus aureus [6]): 0.01 µg/mL (≈ 0.00662 µM)
Vd [7]: 3.3 L/kg
Activity [8]: Not Active
clearance [9]: 15.6 mL/min/kg
MIC (Enterococcus): 0.06 µg/mL (≈ 0.0397 µM)
Activity (Staphylococcus aureus [10]): 1.22
clearance [11]: 51.3 mL/min/kg
half-life [12]: 6.4 h
ED99 (Staphylococcus aureus [13]): 0.27 mg/kg
pIC50 (Cytochrome P450 2C8): 4.15
pIC50 (Cytochrome P450 2C9): ≤ 4.00
pIC50 [14]: 5.29
pIC50 (Cytochrome P450 3A4): ≤ 4.00
half-life [15]: 6.5 h
MIC (Staphylococcus aureus [16]): 0.00095 µg/mL (≈ 0.000629 µM)
half-life [17]: 5.4 h
pIC50 (Cytochrome P450 2C19): ≤ 4.00

SMILES: C=C(NC(=O)c1csc(-c2nc3c(cc2O)-c2nc(cs2)C(=O)N[C@@H]([C@@H](C)O)C(=O)N/C(=C(\C)OC)c2nc(cs2)C(=O)N[C@@H]2c4nc(cs4)C(=O)N[C@@H](COC(=O)c4c5c6c(cccc6n4O)COC(=O)[C@@H](O[C@H]4C[C@](C)(O)[C@H](N(C)C)[C@H](C)O4)[C@H]2OC5)c2nc-3cs2)n1)C(N)=O [MJ347-81F4 A]
MIC (Enterococcus faecalis [18]): 0.03 µg/mL (≈ 0.0209 µM)
MIC (Staphylococcus aureus [6]): 0.007 µg/mL (≈ 0.00487 µM)
MIC (Streptococcus pneumoniae): 0.002 µg/mL (≈ 0.00139 µM)
MIC (Enterococcus faecalis [20]): 0.015 µg/mL (≈ 0.0104 µM)

SMILES: CO/C(C)=C1/NC(=O)[C@H]([C@@H](C)O)NC(=O)c2csc(n2)-c2cc(O)c(-c3nc(C(=O)NCCNC(=O)CN(C)C)cs3)nc2-c2csc(n2)[C@@H]2COC(=O)c3c4c5c(cccc5n3O)COC(=O)[C@@H](O[C@H]3C[C@](C)(O)[C@H](N(C)C)[C@H](C)O3)[C@@H](OC4)[C@H](NC(=O)c3csc1n3)c1nc(cs1)C(=O)N2
MIC (Enterococcus faecalis [18]): 0.09 µg/mL (≈ 0.0601 µM)
MIC (Staphylococcus aureus [6]): 0.019 µg/mL (≈ 0.0127 µM)
pIC50 [14]: 7.11
MIC (Streptococcus pneumoniae): 0.00059 µg/mL (≈ 0.000394 µM)
ED99 (Staphylococcus aureus [19]): 0.2 mg/kg

Further lines, with some results ahead:

MIC (Enterococcus faecalis [18]): 0.06 µg/mL (≈ 0.0413 µM)
MIC (Staphylococcus aureus [6]): 0.06 µg/mL (≈ 0.0413 µM)
pIC50 [14]: 6.99
MIC (Streptococcus pneumoniae): 0.015 µg/mL (≈ 0.0103 µM)
SMILES: CO/C(C)=C1/NC(=O)[C@H]([C@@H](C)O)NC(=O)c2csc(n2)-c2cc(O)c(-c3nc(C(=O)N4CCN(C)CC4)cs3)nc2-c2csc(n2)[C@@H]2COC(=O)c3c4c5c(cccc5n3O)COC(=O)[C@@H](O[C@H]3C[C@](C)(O)[C@H](N(C)C)[C@H](C)O3)[C@@H](OC4)[C@H](NC(=O)c3csc1n3)c1nc(cs1)C(=O)N2
ED99 (Staphylococcus aureus [19]): 0.24 mg/kg

MIC (Enterococcus faecalis [18]): 0.06 µg/mL (≈ 0.039 µM)
MIC (Staphylococcus aureus [6]): 0.0038 µg/mL (≈ 0.00247 µM)
pIC50 [14]: 6.60
MIC (Streptococcus pneumoniae): 0.00048 µg/mL (≈ 0.000312 µM)
SMILES: CO/C(C)=C1/NC(=O)[C@H]([C@@H](C)O)NC(=O)c2csc(n2)-c2cc(O)c(-c3nc(C(=O)NCCNC(=O)CN4CCOCC4)cs3)nc2-c2csc(n2)[C@@H]2COC(=O)c3c4c5c(cccc5n3O)COC(=O)[C@@H](O[C@H]3C[C@](C)(O)[C@H](N(C)C)[C@H](C)O3)[C@@H](OC4)[C@H](NC(=O)c3csc1n3)c1nc(cs1)C(=O)N2
ED99 (Staphylococcus aureus [19]): 0.05 mg/kg
